The source made the active and inactive calls. No cut-off for these calls is given here.
What was measured:
[1] = tested on: Pseudomonas aeruginosa; assay: Antimicrobial activity against Pseudomonas aeruginosa PA14 by twofold serial dilution method; assay type: functional
[2] = tested on: Saccharomyces cerevisiae; assay: Antimicrobial activity against Saccharomyces cerevisiae BY4742 by twofold serial dilution method; assay type: functional
[3] = tested on: Candida albicans; assay: Antimicrobial activity against Candida albicans F5 by twofold serial dilution method; assay type: functional
[4] = tested on: Staphylococcus aureus; assay: Inhibition of MDR protein in wild-type Staphylococcus aureus 8325-4 assessed as potentiation of antimicrobial activity of berberine after 18 hrs by twofold serial dilution method
[5] = target: T1, Quinolone resistance protein NorA (Staphylococcus aureus) (UniProt P0A0J7); assay: Inhibition of NorA efflux pump in wild-type Staphylococcus aureus 8325-4 assessed as fold reduction of berberine MIC at 56 uM by twofold serial dilution method
T1 sequence (whole entry): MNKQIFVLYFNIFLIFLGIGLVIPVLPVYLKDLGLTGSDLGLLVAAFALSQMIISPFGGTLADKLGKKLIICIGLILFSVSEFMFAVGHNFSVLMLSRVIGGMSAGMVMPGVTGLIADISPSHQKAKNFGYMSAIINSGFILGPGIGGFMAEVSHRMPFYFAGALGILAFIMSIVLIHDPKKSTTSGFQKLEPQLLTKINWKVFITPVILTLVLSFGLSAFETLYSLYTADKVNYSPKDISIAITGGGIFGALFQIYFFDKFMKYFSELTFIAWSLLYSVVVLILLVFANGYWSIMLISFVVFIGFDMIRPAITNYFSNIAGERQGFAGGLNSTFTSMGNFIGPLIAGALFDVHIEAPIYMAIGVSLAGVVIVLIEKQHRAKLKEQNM
How it was run: (§1)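 Checkerboard assay in 96-well plates. Berberine is diluted 2-fold from 30 to 0.5 µg/mL (89-1.5 µM) across rows, and plant compound from 15 to 0.015 µg/mL across columns, with single-agent dilution series on each plate. Inoculum 5 × 10⁶ CFU/mL, 24 h at 37 °C, growth read at A600. Result is the fold reduction in berberine MIC.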

[6] = target: T1, Quinolone resistance protein NorA (Staphylococcus aureus); assay: Inhibition of NorA efflux pump in Staphylococcus aureus K1758 mutant assessed as fold reduction of berberine MIC at 56 uM by twofold serial dilution method; how it was run: as §1
[7] = tested on: Enterococcus faecalis; assay: Antimicrobial activity against Enterococcus faecalis V583 by twofold serial dilution method; assay type: functional
[8] = target: T1, Quinolone resistance protein NorA (Staphylococcus aureus); assay: Inhibition of NorA efflux pump in Staphylococcus aureus K2361 mutant overexpressing NorA assessed as potentiation of berberine-induced antimicrobial activity at 56 uM by twofold serial dilution method; how it was run: as §1
[9] = tested on: Staphylococcus aureus; assay: Antimicrobial activity against wild-type Staphylococcus aureus 8325-4 by twofold serial dilution method; assay type: functional
[10] = tested on: Escherichia coli; assay: Antimicrobial activity against wild-type Escherichia coli K12 by twofold serial dilution method; assay type: functional
[11] = target: T1, Quinolone resistance protein NorA (Staphylococcus aureus); assay: Inhibition of NorA efflux pump in Staphylococcus aureus K2361 mutant overexpressing NorA assessed as potentiation of berberine-induced antimicrobial activity at 48 uM by twofold serial dilution method; how it was run: as §1
[12] = tested on: Staphylococcus aureus; assay: Antimicrobial activity against NorA knockout Staphylococcus aureus K1758 mutant; assay type: functional
[13] = tested on: Staphylococcus aureus; assay: Antimicrobial activity against wild-type Staphylococcus aureus 8325-4; assay type: functional
How it was run: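 Wild-type S. aureus 8325-4 grown in Mueller-Hinton broth and inoculated at 10⁵ cells/mL. Test compound serially diluted 2-fold from 50 µg/mL ([…]). Incubated 18 h at 37 °C. Growth read as absorbance at 600 nm. Triplicate, following NCCLS recommendations.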

[14] = tested on: Staphylococcus aureus; assay: Antimicrobial activity against Staphylococcus aureus K2361 mutant overexpressing NorA; assay type: functional
[15] = target: T1, Quinolone resistance protein NorA (Staphylococcus aureus); assay: Inhibition of NorA efflux pump in wild-type Staphylococcus aureus 8325-4 assessed as fold reduction of berberine MIC at 42 uM by twofold serial dilution method; how it was run: as §1
[16] = target: T1, Quinolone resistance protein NorA (Staphylococcus aureus); assay: Inhibition of NorA efflux pump in Staphylococcus aureus K2361 mutant overexpressing NorA assessed as potentiation of berberine-induced antimicrobial activity at 42 uM by twofold serial dilution method; how it was run: as §1
[17] = target: T1, Quinolone resistance protein NorA (Staphylococcus aureus); assay: Inhibition of NorA efflux pump in wild-type Staphylococcus aureus 8325-4 assessed as fold reduction of berberine MIC at 48 uM by twofold serial dilution method; how it was run: as §1
[18] = target: T1, Quinolone resistance protein NorA (Staphylococcus aureus); assay: Inhibition of NorA efflux pump in Staphylococcus aureus K1758 mutant assessed as fold reduction of berberine MIC at 48 uM by twofold serial dilution method; how it was run: as §1

Q: For `COc1ccc2c(c1)O[C@@H]1c3ccc(O)cc3OC[C@H]21`, which MIC [1] is on record?
A: The MIC was > 140 µM.

Q: What about the MIC [2] of the same molecule?
A: Its MIC is > 140 µM.

Q: And the MIC [3]?
A: The MIC was > 140 µM.

Q: And the Activity [4]?
A: The Activity was “Active”.

Q: What about the fold change (FC) [5] of the same molecule?
A: Its fold change (FC) is 4.

Q: And the fold change (FC) [6]?
A: The fold change (FC) was 4.

Q: What about the MIC [7] of the same molecule?
A: Its MIC is > 140 µM.

Q: And the Activity [8]?
A: Its Activity is “inactive”.

Q: And the MIC [9]?
A: The MIC was > 140 µM.

Q: And the MIC [10]?
A: Its MIC is > 140 µM.

Q: Which MIC [1] does the source give for `COc1ccc2c(c1)O[C@@H]1c3ccc(OC)c(O)c3OC[C@H]21` here?
A: The MIC was > 140 µM.

Q: And the MIC [2]?
A: Its MIC is > 140 µM.

Q: What about the MIC [3] of the same molecule?
A: The MIC was > 140 µM.

Q: And the Activity [4]?
A: The Activity was “inactive”.

Q: What about the MIC [7] of the same molecule?
A: The MIC was > 140 µM.

Q: And the MIC [9]?
A: The MIC was > 140 µM.

Q: And the MIC [10]?
A: The MIC was > 140 µM.

Q: What does the source list for `COc1ccc(-c2coc3cc(O)c(OC)cc3c2=O)c(O)c1`?
A: MIC [1]: > 140 µM; MIC [2]: > 140 µM; MIC [3]: > 140 µM; Activity [4]: Active; MIC [7]: > 140 µM; Activity [11]: inactive; MIC [9]: > 140 µM; MIC [10]: > 140 µM

Q: With `COc1ccc2cc3[n+](cc2c1OC)CCc1cc2c(cc1-3)OCO2` [BERBERINE CHLORIDE] as the molecule, how does the MIC [12] read?
A: The MIC was 89 µM.

Q: What about the MIC [13] of the same molecule?
A: The MIC was 372 µM.

Q: And the MIC [14]?
A: Its MIC is > 1490 µM.

Q: Which MIC [1] does the source give for `COc1cc(OC(C)=O)ccc1-c1oc2cc3c(cc2c1C=O)OCO3` [SPINOSAN A ACETATE] here?
A: The MIC was > 140 µM.

Q: And the MIC [2]?
A: Its MIC is > 140 µM.

Q: What about the MIC [3] of the same molecule?
A: Its MIC is > 140 µM.

Q: And the Activity [4]?
A: Its Activity is “Active”.

Q: And the fold change (FC) [15]?
A: Its fold change (FC) is 62.

Q: And the MIC [7]?
A: Its MIC is > 140 µM.

Q: What about the Activity [16] of the same molecule?
A: The Activity was “Active”.

Q: What about the MIC [9] of the same molecule?
A: The MIC was > 140 µM.

Q: What about the MIC [10] of the same molecule?
A: Its MIC is > 140 µM.

Q: How did the MIC [1] turn out when `COc1cc(O)ccc1-c1oc2cc3c(cc2c1C=O)OCO3` [SPINOSAN A] was run?
A: The MIC was > 140 µM.

Q: And the MIC [2]?
A: Its MIC is > 140 µM.

Q: What about the MIC [3] of the same molecule?
A: The MIC was > 140 µM.

Q: What about the Activity [4] of the same molecule?
A: The Activity was “Active”.

Q: And the fold change (FC) [17]?
A: The fold change (FC) was 8.

Q: And the fold change (FC) [18]?
A: The fold change (FC) was 15.

Q: What about the MIC [7] of the same molecule?
A: The MIC was > 140 µM.

Q: What about the Activity [11] of the same molecule?
A: Its Activity is “inactive”.

Q: And the MIC [9]?
A: The MIC was > 140 µM.

Q: And the MIC [10]?
A: The MIC was > 140 µM.

Q: Which MIC [1] does the source give for `COc1ccc2c(C=O)c(-c3ccc(O)cc3OC)oc2c1` [SPINOSAN B] here?
A: The MIC was > 140 µM.

Q: What about the MIC [2] of the same molecule?
A: The MIC was > 140 µM.

Q: And the MIC [3]?
A: The MIC was > 140 µM.

Q: And the Activity [4]?
A: Its Activity is “inactive”.

Q: What about the MIC [7] of the same molecule?
A: Its MIC is > 140 µM.

Q: What about the MIC [9] of the same molecule?
A: Its MIC is > 140 µM.

Q: And the MIC [10]?
A: The MIC was > 140 µM.

Reference: ChEMBL document CHEMBL1157254, “Metabolites of the "smoke tree", Dalea spinosa, potentiate antibiotic activity against multidrug-resistant Staphylococcus aureus” (2006)
